Data set [1] in a line: Cytotoxicity against African green monkey Vero cells assessed as cell viability at 25 uM after 72 hrs by MTT assay relative to control. The data set is classed as cell-based. The settings on record: chlorocebus sabaeus, read-out: Activity. In outline:
(§1)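 Cells grown in DMEM with 10% FBS at 37 °C, 5% CO₂; seeded 2 x 10³ cells/well, adhered 24 h, then exposed 72 h. MTT: 1 mg/mL for 3 h, formazan in DMSO, absorbance 595 nm. NRU: neutral red 25 µg/mL in serum-free medium for 3 h, desorbed in ethanol:acetic acid:water. Viability as % of untreated control; mean ± SEM of three to five independent experiments in triplicate.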
For orientation: Formazan colour is commonly taken as a measure of viable cells.

Data set [2] in a line: Cytotoxicity against African green monkey Vero cells assessed as cell viability at 1000 uM after 72 hrs by neutral red uptake-based assay relative to control. The conditions noted are these: chlorocebus sabaeus, read-out: Activity. The gist of the method: as §1
The nature of data set [3]: Cytotoxicity against human HaCaT cells assessed as cell viability at 250 uM after 72 hrs by MTT assay relative to control. The settings on record: read-out: Activity. The data set is classed as cell-based. In outline: as §1
Data set [4] in a line: Cytotoxicity against mouse RAW264.7 cells assessed as cell viability at 1000 uM after 72 hrs by MTT assay relative to control. It is filed as cell-based. The conditions noted are these: read-out: Activity. The gist of the method: (§2)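 Cells kept in DMEM with 10% heat-inactivated FBS, 1% penicillin-streptomycin and 0.1% fungizone at 37 °C, 5% CO₂. U-87 MG seeded at 2 x 10^3 cells/well, RAW 264.7 at 5 x 10^2, adhered 24 h, then exposed 72 h. MTT: 1 mg/mL for 3 h, formazan in DMSO, A595. NRU: 25 μg/mL dye, 3 h, ethanol:acetic acid:water desorb. Untreated wells = 100%; three to five independent experiments in triplicate.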

A short description of data set [5]: Cytotoxicity against mouse RAW264.7 cells assessed as cell viability at 1000 uM after 72 hrs by neutral red uptake-based assay relative to control. The settings on record: read-out: Activity. In outline: as §2
Data set [6] is described as follows: Cytotoxicity against human U87MG cells assessed as cell viability at 50 uM after 72 hrs by MTT assay relative to control. The settings on record: read-out: Activity. It is filed as cell-based, U-87MG ATCC. The gist of the method: as §2
A short description of data set [7]: Cytotoxicity against human U87MG cells assessed as cell viability at 100 uM after 72 hrs by MTT assay relative to control. The data set is classed as cell-based, U-87MG ATCC. The conditions noted are these: read-out: Activity. The gist of the method:
as §1

The nature of data set [8]: Cytotoxicity against human U87MG cells assessed as cell viability at 250 uM after 72 hrs by MTT assay relative to control. It is filed as cell-based, U-87MG ATCC. The settings on record: read-out: Activity. The gist of the method:
as §2

Data set [9] can be described thus: Cytotoxicity against human U87MG cells assessed as cell viability at 250 uM after 72 hrs by neutral red uptake-based assay relative to control. On the set-up: species or system U-87MG ATCC. The conditions noted are these: read-out: Activity. The gist of the method:
as §2

The next data set deals with T1, Cytochrome P450 1A2 (Homo sapiens, UniProt P05177).
T1 sequence (P05177 whole entry): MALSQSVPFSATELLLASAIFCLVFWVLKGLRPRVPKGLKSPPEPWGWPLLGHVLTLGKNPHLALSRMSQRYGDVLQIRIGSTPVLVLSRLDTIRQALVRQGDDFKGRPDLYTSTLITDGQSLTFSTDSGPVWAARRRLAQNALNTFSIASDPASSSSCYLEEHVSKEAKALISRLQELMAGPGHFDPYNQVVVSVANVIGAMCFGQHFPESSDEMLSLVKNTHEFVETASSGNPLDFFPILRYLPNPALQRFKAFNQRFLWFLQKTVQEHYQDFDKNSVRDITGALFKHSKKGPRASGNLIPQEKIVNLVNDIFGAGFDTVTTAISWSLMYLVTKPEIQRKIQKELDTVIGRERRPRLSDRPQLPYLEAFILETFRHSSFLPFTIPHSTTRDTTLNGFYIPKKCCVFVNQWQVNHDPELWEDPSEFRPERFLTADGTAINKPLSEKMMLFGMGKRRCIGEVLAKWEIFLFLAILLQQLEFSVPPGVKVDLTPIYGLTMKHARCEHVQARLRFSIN
Kind of data set: Inhibition of CYP1A2 in human liver microsomes by HPLC-MS/MS analysis. The data set is classed as ADME. (Liver microsomes are vesicles of endoplasmic reticulum, rich in cytochrome P450 enzymes.)

Data set [10] can be described thus: Intrinsic clearance in human liver S9 fraction at 2 uM up to 30 mins in presence of NADPH by HPLC-MS/MS analysis. The data set is classed as ADME, subcellular. The settings on record: read-out: CLH.
The nature of data set [11]: Cmax in CF1 mouse at 50 mg/kg, ip by non-compartmental analysis. The data set is classed as ADME, organism-based. Also on record: dose 50 mg/kg, route intraperitoneal. The settings on record: in vivo. In outline: (§3)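 Male CF1 mice received a single ip injection of 50 mg/kg in 0.9% saline; 3 animals per time point, killed 0.03, 0.08, 0.25, 0.5, 1 and 2 h after dosing; blood collected in heparin tubes.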

A short description of data set [12]: Tmax in CF1 mouse at 50 mg/kg, ip by non-compartmental analysis. The data set is classed as ADME, organism-based. The conditions noted are these: in vivo.
Data set [13] is described as follows: Elimination half life in CF1 mouse at 50 mg/kg, ip by non-compartmental analysis. The data set is classed as ADME, organism-based. The conditions noted are these: in vivo.
Data set [14] is described as follows: AUCt in CF1 mouse at 50 mg/kg, ip by non-compartmental analysis. The settings on record: in vivo. It is filed as ADME, organism-based. The gist of the method: as §3
Data set [15] is described as follows: MRT in CF1 mouse at 50 mg/kg, ip by non-compartmental analysis. The data set is classed as ADME, organism-based. The conditions noted are these: in vivo.
The test system of data set [16] is U-87 MG. Put plainly: Antitumor activity against human U87MG cells xenografted in BALB/c nude mouse assessed as tumor growth inhibition 50 mg/kg/day, ip administered for 14 days co-treated with temozolamide. The conditions noted are these: U-87MG ATCC. It is filed as functional, organism-based. The gist of the method: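 5 x 10⁵ U-87 MG cells implanted subcutaneously in right flank of male BALB/c nude mice; at about 50 mm³, randomized to saline or ip 50 mg/kg/day, with temozolomide 50 mg/kg/day in the combination arm, for 14 days. Relative tumor volume = volume on day / day 0; TGI on day 14 = [1 − RTV treated/RTV control] x 100. Two-way ANOVA with Bonferroni.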

Data set [17] deals with U-87 MG. Kind of data set: Anti-angiogenic activity in tumor of human U87MG cells xenografted in nude BALB/c mouse assessed as reduction in CD31 staining at 50 mg/kg, ip administered for 14 days by immunohistochemistry. The data set is classed as functional, organism-based. The settings on record: U-87MG ATCC. In outline:
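Male nude mice bearing subcutaneous right-flank xenografts of 5 x 10⁵ U-87 MG cells; dosing began at about 50 mm³ tumors, ip daily for 14 days. Tumors formalin-fixed, paraffin sections 3 µm; citrate pH 6 antigen retrieval at 95-98 °C; primary antibody overnight at 4 °C, HRP secondary, DAB. Positive area quantified by optical density at x200, 4 images per tumor; mean ± SEM, one-way ANOVA with Dunnett.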
For orientation: In xenograft studies the graft and the host belong to different species.

For data set [18], the system named is U-87 MG. Put plainly: In-vivo inhibition of cell proliferation in human U87MG cells xenografted in BALB/c nude mouse at 50 mg/kg, ip after 14 days by Ki-67b-staining based assay. It is filed as functional, organism-based. The settings on record: U-87MG ATCC. In outline:
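Male BALB/c nude mice implanted subcutaneously with 5 x 10⁵ U-87 MG cells in the right flank. Treated IP at 50 mg/kg/day for 14 days, with saline controls, starting once tumors reached about 50 mm³. Tumors fixed in formaldehyde and cut at 3 µm. Citrate pH 6 antigen retrieval.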

Data set [19] is described as follows: Toxicity in nude BALB/c mouse xenografted with human U87MG cells assessed as reduction in body weight at 50 mg/kg, […] co-treated with temozolamide. The data set is classed as organism-based. The conditions noted are these: in vivo, ip, 120 h.
Data set [20] has as its system U-87 MG. Put plainly: Anti-angiogenic activity in tumor of human U87MG cells xenografted in nude BALB/c mouse assessed as reduction in number of blood vessels at 50 mg/kg, ip administered for 14 days by hematoxylin and eosin-staining based light microscopy co-treated with temozolamide. The data set is classed as functional, organism-based. The settings on record: U-87MG ATCC. The gist of the method: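 U-87 MG flank xenografts (5 x 10⁵ cells) in male nude mice; ip treatment daily from about 50 mm³ for 14 days, with temozolomide at 50 mg/kg/day in the co-treatment arm. Vessel density counted on HE-stained 3 µm sections by hot-spot method, mean of four fields per tumor at x200, avoiding gross haemorrhage. One-way ANOVA/Dunnett.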

Activity calls are given as the source filed them. The calls are words filed in the database; no cut-off is given here. Bounds are passed on as bounds.

Experimental findings from ChEMBL document CHEMBL4422632, “Design of Novel Inhibitors of Human Thymidine Phosphorylase: Synthesis, Enzyme Inhibition, in Vitro Toxicity, and Impact on Human Glioblastoma Cancer” (J Med Chem, 2019) are described below.

The term IC50 denotes the concentration that gives 50% inhibition. In general, Cmax refers to the peak of the concentration-time curve. Broadly, the Tmax is the time from dosing to the highest level. Broadly, the AUC(0-t) is exposure summed from dosing to a finite time, without extrapolation to infinity. A word on the MRT: it is the average time that molecules of a dose stay in the body.

Take `O=c1[nH]c(CNC(CO)CO)c(I)c(=O)[nH]1`: the viability at 72 h, 25 µM in data set [1] was found to be 101%. Moreover, the viability at 72 h, 1000 µM in data set [2] is 72%; in [4], 72%; in data set [5], 48%. In addition, the viability at 72 h, 250 µM is 96% in data set [3], 97% in data set [8] and 98% in [9]. Also, the viability at 72 h, 50 µM in [6] was determined as 97%. In addition, the viability at 72 h, 100 µM in data set [7] amounted to 96%. In addition, the IC50 against Cytochrome P450 1A2 is greater than 100 µM. The CLint scaled at 2 µM in data set [10] amounted to 13 mL/min/kg. The same compound showed a Cmax in data set [11] of 34800 ng/mL. Also, in data set [12], the Tmax stood at 4.8 min. The “beta t1/2” value in data set [13] was 30 min. In addition, the area under the curve AUC(0-t) in data set [14] was 16900 ng·h/mL. The compound also gave an MRT in data set [15] of 24 min. Further, the TGI result in the data set with U-87 MG [16] is “Active”. Besides, the result in the data set on U-87 MG [17] and in the data set on U-87 MG [20] was Active. In addition, the inhibition entry in the data set with U-87 MG [18] was “inactive”. In data set [19], the Activity result is “Non-Toxic”.
